Results of several laboratories.
Target: Mitogen-activated protein kinase kinase kinase kinase 4 (MAP4K4, Homo sapiens, UniProt O95819)

SMILES	assay	conditions	quantity	value
CC(C)(C)c1nc(-c2cccc(NS(=O)(=O)c3c(F)cccc3F)c2F)c(-c2ccnc(N)n2)s1	enzyme activity, inhibitor, radiometric	1 µM	remaining activity	95%
COc1cc2c(N3CCN(C(=O)Nc4ccc(OC(C)C)cc4)CC3)ncnc2cc1OCCCN1CCCCC1	cell-free assay	0.5 µM	remaining signal	96.6%
Cc1nc(C2CCN(C(=O)c3ccc(OC(F)(F)F)cc3N)CC2)c2ncc(N3CCN(C)CC3)cc2n1	cell-free assay, competition with immobilised ligand	1 µM	remaining binding	100%
Oc1cccc(-c2nc(N3CCOCC3)c3oc4ncccc4c3n2)c1	cell-free assay	0.5 µM	remaining signal	91.4%
CC/C(=N\NC(=O)NCc1cccc(O)c1)c1ccc(O)c(C)c1O	enzyme activity, inhibitor	0.1 µM	inhibition	3.8%
CO[C@@H](C)c1c(Nc2ccc([C@H](N(C)C(=O)C3CCS(=O)(=O)CC3)C(F)(F)F)cc2)cnc2cc(Cl)nn12	cell-free assay, competition with immobilised ligand	1 µM	remaining binding	100%
Nc1nc(Nc2ccc(S(N)(=O)=O)cc2)nn1C(=O)c1c(F)cccc1F	cell-free assay	0.5 µM	remaining signal	83.8%
CN(C(=O)c1ccccc1)c1cc(N(C)c2ccc3c(c2)CCc2ccc(C(=O)NCCN4CCOCC4)cc2C3=O)ccc1F	cell-free assay, competition with immobilised ligand	1 µM	remaining binding	100%
COc1cc(Cl)c(C(=O)N[C@@H](CN[C@H]2CC[C@@H](N)CC2)Cc2ccc(C#N)cc2)cc1-c1ccc(CN[C@H](C)c2ccc(C)cc2)o1	enzyme activity, inhibitor	1 µM	remaining activity	96%
O=C(NC[C@@H]1[C@H]2CN(C(=O)OCc3cc(C(F)(F)F)cc(C(F)(F)F)c3)C[C@@H]12)c1ccc2[nH]nnc2c1	cell-free assay, competition with immobilised ligand	1 µM	remaining binding	100%
O=C(Nc1cnn(-c2csc(C(=O)NC3COC3)c2)c1)Nc1ccccc1Cl	enzyme activity, inhibitor	5 µM	remaining activity	81.1%
CCCCN(CCCC)C(=O)CN1C[C@H](c2cc(OC)c3c(c2)OCO3)[C@@H](C(=O)O)[C@@H]1CC(C)(C)CCC	cell-free assay, competition with immobilised ligand	1 µM	remaining binding	100%
Cc1ccc(C(=O)NCc2ccsc2)cc1C#Cc1cn(C(C)C)c2ncnc(N)c12	enzyme activity, inhibitor	1 µM	activity vs control	146%
CCCS(=O)(=O)Nc1ccc(F)c(C(=O)c2c[nH]c3ncc(-c4ccc(Cl)cc4)cc23)c1F	enzyme activity, inhibitor	1 µM	inhibition	< 10%
COc1cc2ncnc(Nc3ccc(Oc4ccccc4)cc3C)c2cc1OC	enzyme activity, inhibitor	1 µM	inhibition	6%
CS(=O)(=O)CCNCc1ccc(-c2ccc3ncnc(Nc4ccc(OCc5cccc(F)c5)c(Cl)c4)c3c2)o1	cell-free assay	0.5 µM	remaining signal	111%
CN1CC(Oc2cnc(C#N)cc2-c2ccn3nc(NC(=O)C4CC4)cc3c2)C1	enzyme activity, inhibitor	1 µM	inhibition	13%
